From ChEMBL document CHEMBL2384906, “Biological activity, design, synthesis and structure activity relationship of some novel derivatives of curcumin containing sulfonamides” (Eur J Med Chem, 2013)
≈ marks a conversion by molar mass, not a printed value. Calls of active or inactive are those of the source. The rule behind the calls is not given here.

What was measured:
Pseudomonas aeruginosa [1] = test: Antimicrobial activity against Pseudomonas aeruginosa ATCC 15499 after 24 hrs by broth micro serial dilution method; assay type: functional; settings: ATCC 15499, 24 h
Procedure, shortened: (§1)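 This was broth microdilution in autoclaved Mueller-Hinton broth. 150 µL of compound per well was serially diluted […], and 50 µL of test organism was added. Plates were incubated 24 h at 37 °C and optical density was read.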

Bacillus cereus [2] = test: Antimicrobial activity against Bacillus cereus MTCC 7350 assessed as diameter of inhibition zone at 80 uM after 24 hrs by Kirby -Baur disc diffusion method; assay type: functional; settings: MTCC 7350, 24 h, read-out: DIZ
Procedure, shortened: (§2)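 Kirby-Bauer disc diffusion was used. Acetone stocks (160 µM) were serially doubled down to 80, 40 and 20 µM. 4 µL of each went onto 5 mm sterile paper discs, which were dried 30 min at 50 °C. Inoculum was 1.5 × 10⁸ CFU/mL diluted to 3 × 10² CFU/mL, and 50 µL was spread on Mueller-Hinton agar. After 24 h at 37 °C the inhibition-zone diameter was measured. Ciprofloxacin served as positive control.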

Curvularia lunata [3] = test: Antifungal activity against Curvularia lunata MTCC 581 assessed as zone of inhibition at 40 uM after 48 hrs by disc diffusion method; assay type: functional; settings: MTCC 581, 48 h, read-out: IZ
Procedure, shortened: (§3)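 Spores from 4-day potato dextrose agar cultures, suspended in sterile water at 1.5 × 10⁵ CFU/mL. 0.2 mL was spread on potato dextrose agar. 5 mm filter-paper discs soaked with test compound were laid on the lawn. Incubation was 48 h at 28 °C, then the inhibition zone was measured in mm. Fluconazole was the positive control and acetone the negative control.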

Staphylococcus aureus [4] = test: Antimicrobial activity against Staphylococcus aureus ATCC 11632 assessed as diameter of inhibition zone at 20 uM after 24 hrs by Kirby -Baur disc diffusion method; assay type: functional; procedure, shortened: as §2
Curvularia lunata [5] = test: Antifungal activity against Curvularia lunata MTCC 581 assessed as zone of inhibition at 20 uM after 48 hrs by disc diffusion method; assay type: functional; settings: MTCC 581, 48 h, read-out: IZ; procedure, shortened: as §3
Aspergillus flavus [6] = test: Antifungal activity against Aspergillus flavus MTCC 1021 after 48 hrs; assay type: functional; settings: MTCC 1021, 48 h
Trichoderma viride [7] = test: Antifungal activity against Trichoderma viride MTCC 1107 assessed as zone of inhibition at 40 uM after 48 hrs by disc diffusion method; assay type: functional; settings: MTCC 1107, 48 h, read-out: IZ; procedure, shortened: as §3
Aspergillus flavus [8] = test: Antifungal activity against Aspergillus flavus MTCC 1021 assessed as zone of inhibition at 40 uM after 48 hrs by disc diffusion method; assay type: functional; settings: MTCC 1021, 48 h, read-out: IZ; procedure, shortened: as §3
Staphylococcus aureus [9] = test: Antimicrobial activity against Staphylococcus aureus ATCC 11632 assessed as diameter of inhibition zone at 40 uM after 24 hrs by Kirby -Baur disc diffusion method; assay type: functional; procedure, shortened: as §2
Curvularia lunata [10] = test: Antifungal activity against Curvularia lunata MTCC 581 assessed as zone of inhibition at 80 uM after 48 hrs by disc diffusion method; assay type: functional; settings: MTCC 581, 48 h, read-out: IZ; procedure, shortened: as §3
Aspergillus flavus [11] = test: Antifungal activity against Aspergillus flavus MTCC 1021 assessed as zone of inhibition at 80 uM after 48 hrs by disc diffusion method; assay type: functional; settings: MTCC 1021, 48 h, read-out: IZ; procedure, shortened: as §3
HepG2 = test: Cytotoxicity against human HepG2 cells after 24 hrs by MTT assay; assay type: functional, cell-based
Procedure, shortened: (§4)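 The MTT assay seeded 5 × 10⁴ cells per well and grew them 24 h in RPMI 1640 with compound at 2.5–200 µM. Medium without cells was the blank and adriamycin the positive control. MTT was added for 4 h at 37 °C, formazan was solubilised, and absorbance was read at 570 nm. IC50 is the concentration that cuts viability 50% against untreated cells.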

Aspergillus niger [12] = test: Antifungal activity against Aspergillus niger MTCC 1108 assessed as zone of inhibition at 20 uM after 48 hrs by disc diffusion method; assay type: functional; procedure, shortened: as §3
Staphylococcus aureus [13] = test: Antimicrobial activity against Staphylococcus aureus ATCC 11632 assessed as diameter of inhibition zone at 80 uM after 24 hrs by Kirby -Baur disc diffusion method; assay type: functional; settings: ATCC 11632, 24 h, read-out: DIZ; procedure, shortened: as §2
Salmonella typhi [14] = test: Antimicrobial activity against Salmonella typhi ATCC 23564 after 24 hrs by broth micro serial dilution method; assay type: functional; settings: Salmonella enterica subsp. enterica serovar Typhi
Trichoderma viride [15] = test: Antifungal activity against Trichoderma viride MTCC 1107 after 48 hrs; assay type: functional; settings: MTCC 1107, 48 h
Pseudomonas aeruginosa [16] = test: Antimicrobial activity against Pseudomonas aeruginosa ATCC 15499 assessed as diameter of inhibition zone at 80 uM after 24 hrs by Kirby -Baur disc diffusion method; assay type: functional; procedure, shortened: as §2
Trichoderma viride [17] = test: Antifungal activity against Trichoderma viride MTCC 1107 assessed as zone of inhibition at 80 uM after 48 hrs by disc diffusion method; assay type: functional; settings: MTCC 1107, 48 h, read-out: IZ; procedure, shortened: as §3
Trichoderma viride [18] = test: Antifungal activity against Trichoderma viride MTCC 1107 assessed as zone of inhibition at 20 uM after 48 hrs by disc diffusion method; assay type: functional; settings: MTCC 1107, 48 h, read-out: IZ; procedure, shortened: as §3
Curvularia lunata [19] = test: Antifungal activity against Curvularia lunata MTCC 581 after 48 hrs; assay type: functional; settings: MTCC 581, 48 h
QG-56 = test: Cytotoxicity against human QG56 cells after 24 hrs by MTT assay; assay type: functional, cell-based; procedure, shortened: as §4
HeLa = test: Cytotoxicity against human HeLa cells after 24 hrs by MTT assay; assay type: functional, cell-based; procedure, shortened: as §4
Mus musculus = test: Antiinflammatory activity in mouse assessed as inhibition of carrageenan-induced increase in paw volume at 200 mg/kg administered 1 hr prior to carrageenan challenge measured after 3 hrs relative to control; assay type: functional
Procedure, shortened: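 Mice were fasted 2 h and placed in groups of five. Controls received saline i.p. Phenylbutazone was given at 100 mg/kg i.p., curcumin at 200 mg/kg i.p., and derivatives at 200 mg/kg. After 1 h, 0.1 mL of 1% carrageenan in saline was injected subplantar into the right hind paw. Paw volume was followed by plethysmometer for 3 h, and % inhibition was calculated as (Vc − Vt)/Vc × 100.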

Salmonella typhi [20] = test: Antimicrobial activity against Salmonella typhi ATCC 23564 assessed as diameter of inhibition zone at 80 uM after 24 hrs by Kirby -Baur disc diffusion method; assay type: functional; settings: Salmonella enterica subsp. enterica serovar Typhi
Bacillus cereus [21] = test: Antimicrobial activity against Bacillus cereus MTCC 7350 after 24 hrs by broth micro serial dilution method; assay type: functional; settings: MTCC 7350, 24 h; procedure, shortened: as §1
Escherichia coli [22] = test: Antimicrobial activity against Escherichia coli ATCC 35218 assessed as diameter of inhibition zone at 80 uM after 24 hrs by Kirby -Baur disc diffusion method; assay type: functional; procedure, shortened: as §2
Staphylococcus aureus [23] = test: Antimicrobial activity against Staphylococcus aureus ATCC 11632 after 24 hrs by broth micro serial dilution method; assay type: functional; settings: ATCC 11632, 24 h; procedure, shortened: as §1
HCT-116 = test: Cytotoxicity against human HCT116 cells after 24 hrs by MTT assay; assay type: functional, cell-based; procedure, shortened: as §4
Aspergillus niger [24] = test: Antifungal activity against Aspergillus niger MTCC 1108 assessed as zone of inhibition at 80 uM after 48 hrs by disc diffusion method; assay type: functional; settings: MTCC 1108, 48 h, read-out: IZ; procedure, shortened: as §3
Escherichia coli [25] = test: Antimicrobial activity against Escherichia coli ATCC 35218 after 24 hrs by broth micro serial dilution method; assay type: functional; settings: ATCC 35218, 24 h; procedure, shortened: as §1
Aspergillus niger [26] = test: Antifungal activity against Aspergillus niger MTCC 1108 assessed as zone of inhibition at 40 uM after 48 hrs by disc diffusion method; assay type: functional; settings: MTCC 1108, 48 h, read-out: IZ; procedure, shortened: as §3
Aspergillus niger [27] = test: Antifungal activity against Aspergillus niger MTCC 1108 after 48 hrs; assay type: functional; settings: MTCC 1108, 48 h
Aspergillus flavus [28] = test: Antifungal activity against Aspergillus flavus MTCC 1021 assessed as zone of inhibition at 20 uM after 48 hrs by disc diffusion method; assay type: functional; settings: MTCC 1021, 48 h, read-out: IZ; procedure, shortened: as §3
Bacillus cereus [29] = test: Antimicrobial activity against Bacillus cereus MTCC 7350 assessed as diameter of inhibition zone at 20 uM after 24 hrs by Kirby -Baur disc diffusion method; assay type: functional; procedure, shortened: as §2
Bacillus cereus [30] = test: Antimicrobial activity against Bacillus cereus MTCC 7350 assessed as diameter of inhibition zone at 40 uM after 24 hrs by Kirby -Baur disc diffusion method; assay type: functional; procedure, shortened: as §2

SMILES	MIC (Pseudomonas aeruginosa [1]) [µM]	zone of inhibition at 80 µM (Bacillus cereus [2]) [mm]	zone of inhibition at 40 µM (Curvularia lunata [3]) [mm]	diameter of the inhibition zone (DIZ) (Staphylococcus aureus [4])	zone of inhibition at 20 µM (Curvularia lunata [5]) [mm]	MIC (Aspergillus flavus [6]) [µM]	zone of inhibition at 40 µM (Trichoderma viride [7]) [mm]	zone of inhibition at 40 µM (Aspergillus flavus [8]) [mm]	zone of inhibition at 80 µM (Curvularia lunata [10]) [mm]	zone of inhibition at 80 µM (Aspergillus flavus [11]) [mm]	IC50 (HepG2) [µM]	zone of inhibition at 80 µM (Staphylococcus aureus [13]) [mm]	MIC (Salmonella typhi [14])	MIC (Trichoderma viride [15]) [µM]	diameter of the inhibition zone (DIZ) (Pseudomonas aeruginosa [16])	zone of inhibition at 80 µM (Trichoderma viride [17]) [mm]	zone of inhibition at 20 µM (Trichoderma viride [18]) [mm]	MIC (Curvularia lunata [19]) [µM]	IC50 (QG-56) [µM]	IC50 (HeLa) [µM]	other results
COc1cc(/C=C/C(=O)C(/N=N/c2ccc(S(=O)(=O)Nc3nc(C)cc(C)n3)cc2)=C(O)/C=C/c2ccc(O)c(OC)c2)ccc1O	> 80	11	19	inactive	18	40 (≈ 26.3 µg/mL)	19	13	22	14	> 100	10	inactive	20 (≈ 13.2 µg/mL)	inactive	22	18	20 (≈ 13.2 µg/mL)	100	50	diameter of the inhibition zone (DIZ) (Staphylococcus aureus [9]): inactive; zone of inhibition at 20 µM (Aspergillus niger [12]; MTCC 1108, 48 h, read-out: IZ): 9 mm; inhibition in vivo at 200 mg/kg (Mus musculus): 33.8%; diameter of the inhibition zone (DIZ) (Salmonella typhi [20]): inactive; MIC (Bacillus cereus [21]): > 80 µM; diameter of the inhibition zone (DIZ) (Escherichia coli [22]): inactive; MIC (Staphylococcus aureus [23]): > 80 µM; IC50 (HCT-116): Not Active; zone of inhibition at 80 µM (Aspergillus niger [24]): 14 mm; MIC (Escherichia coli [25]): > 80 µM; zone of inhibition at 40 µM (Aspergillus niger [26]): 12 mm; MIC (Aspergillus niger [27]): 40 µM (≈ 26.3 µg/mL); zone of inhibition at 20 µM (Aspergillus flavus [28]): 11 mm; diameter of the inhibition zone (DIZ) (Bacillus cereus [29]): inactive; diameter of the inhibition zone (DIZ) (Bacillus cereus [30]): inactive
COc1ccc(NS(=O)(=O)c2ccc(/N=N/C(C(=O)/C=C/c3ccc(O)c(OC)c3)=C(O)\C=C\c3ccc(O)c(OC)c3)cc2)nn1	> 80	9	16	inactive	12	40 (≈ 26.4 µg/mL)	16	12	19	15	> 100	11	inactive	20 (≈ 13.2 µg/mL)	inactive	19	12	20 (≈ 13.2 µg/mL)	> 100	100	zone of inhibition at 40 µM (Staphylococcus aureus [9]; ATCC 11632, 24 h, read-out: DIZ): 9 mm; inhibition zone (IZ) (Aspergillus niger [12]): inactive; inhibition in vivo at 200 mg/kg (Mus musculus): 29%; diameter of the inhibition zone (DIZ) (Salmonella typhi [20]): inactive; MIC (Bacillus cereus [21]): > 80 µM; diameter of the inhibition zone (DIZ) (Escherichia coli [22]): inactive; MIC (Staphylococcus aureus [23]): > 80 µM; IC50 (HCT-116): Not Active; zone of inhibition at 80 µM (Aspergillus niger [24]): 12 mm; MIC (Escherichia coli [25]): > 80 µM; zone of inhibition at 40 µM (Aspergillus niger [26]): 9 mm; MIC (Aspergillus niger [27]): > 80 µM; zone of inhibition at 20 µM (Aspergillus flavus [28]): 11 mm; diameter of the inhibition zone (DIZ) (Bacillus cereus [29]): inactive; diameter of the inhibition zone (DIZ) (Bacillus cereus [30]): inactive
